Assay [1] concerns the target Sodium-dependent serotonin transporter (Homo sapiens, UniProt P31645). As to the kind of experiment: Displacement of [3H]imipramine from human SERT expressed in HEK293 cells. Type of assay: cell-based. Summed up: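 Membranes from 293 cells expressing SERT were incubated with 2 nM [3H]imipramine in 50 mM Tris-HCl pH 7.4 with 120 mM NaCl and 5 mM KCl for 30 min at 27 °C. Filtered through glass fibre presoaked in 0.5% PEI, then washed with ice-cold 50 mM Tris-HCl pH 7.4 containing 0.9% NaCl.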
(In general: Displacement assays read how much labelled ligand stays bound in the presence of the test substance.)

Assay [2] has as its target T1, 5-hydroxytryptamine receptor 2C (Homo sapiens, UniProt P28335).
T1 sequence (P28335 whole entry): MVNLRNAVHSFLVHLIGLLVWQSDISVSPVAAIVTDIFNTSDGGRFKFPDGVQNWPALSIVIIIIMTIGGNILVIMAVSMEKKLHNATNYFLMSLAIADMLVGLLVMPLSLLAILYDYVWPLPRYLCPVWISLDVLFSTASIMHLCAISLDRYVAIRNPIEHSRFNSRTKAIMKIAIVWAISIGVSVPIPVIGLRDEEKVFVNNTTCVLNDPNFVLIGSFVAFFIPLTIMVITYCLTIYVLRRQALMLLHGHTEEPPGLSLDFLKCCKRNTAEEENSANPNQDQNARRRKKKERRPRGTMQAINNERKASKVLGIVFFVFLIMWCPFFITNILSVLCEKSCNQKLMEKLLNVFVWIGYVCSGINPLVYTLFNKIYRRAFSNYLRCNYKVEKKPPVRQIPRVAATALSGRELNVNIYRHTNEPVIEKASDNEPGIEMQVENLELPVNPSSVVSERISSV
As to the kind of experiment: Displacement of [3H]mesulergine from human recombinant 5HT2C expressed in CHOK1 cells. Type of assay: cell-based, CHO-K1. In a few lines:
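Frozen CHO-K1 membranes with human recombinant 5-HT2C were incubated with 1.3 nM [3H]mesulergine in 50 mM Tris-HCl pH 7.4 with 0.1% ascorbic acid and 4 mM CaCl2 for 60 min at 27 °C. Nonspecific binding was set with 100 mianserin. Stopped by rapid filtration on glass fibre presoaked in 0.5% PEI.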

Assay [3] addresses 5-hydroxytryptamine receptor 2A (Homo sapiens, UniProt P28223). The assay is described as follows: Displacement of [3H]ketanserin from human recombinant 5HT2A expressed in CHOK1 cells. Type of assay: cell-based, CHO-K1. Summed up: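 Human recombinant 5-HT2A membranes from CHO-K1 cells were incubated with 1 nM [3H]ketanserin, with mianserin defining nonspecific binding. Incubation was 60 min at 27 °C in 50 mM Tris-HCl pH 7.4 with 4 mM CaCl2 and 0.1% ascorbic acid. Filtered on glass fibre presoaked in 0.5% PEI, washed, and counted. IC50 by nonlinear regression from 7–8 concentrations in duplicate.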

Assay [4] deals with Voltage-gated inwardly rectifying potassium channel KCNH2 (Homo sapiens, UniProt Q12809). The assay is described as follows: Inhibition of human recombinant ERG channel expressed in HEK293 cells.
The test system of the next assay is Mus musculus. The assay is described as follows: Locomotor activity in mouse assessed as distance traveled by animal in horizontal locomotion at 25 mg/kg, po after 60 mins measured for 30 mins by spontaneous locomotor activity. Type of assay: functional. In a few lines:
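Mice were dosed orally at 25 mg/kg and acclimated to the chamber for 10 min. Horizontal distance travelled (cm) was then recorded over 30 min by automated video tracking. Testing ran between 09:00 and 17:00 h. Mean ± SEM of 6–7 mice.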

Molecules are shown by their SMILES.

This note sets out measurements from ChEMBL document CHEMBL1212860, “Further optimization of novel pyrrole 3-carboxamides for targeting serotonin 5-HT(2A), 5-HT(2C), and the serotonin transporter as a potential antidepressant” (Bioorg Med Chem, 2010).

Usually IC50 stands for the concentration that gives 50% inhibition.

Chain of Voltage-gated inwardly rectifying potassium channel KCNH2 (Q12809 whole entry): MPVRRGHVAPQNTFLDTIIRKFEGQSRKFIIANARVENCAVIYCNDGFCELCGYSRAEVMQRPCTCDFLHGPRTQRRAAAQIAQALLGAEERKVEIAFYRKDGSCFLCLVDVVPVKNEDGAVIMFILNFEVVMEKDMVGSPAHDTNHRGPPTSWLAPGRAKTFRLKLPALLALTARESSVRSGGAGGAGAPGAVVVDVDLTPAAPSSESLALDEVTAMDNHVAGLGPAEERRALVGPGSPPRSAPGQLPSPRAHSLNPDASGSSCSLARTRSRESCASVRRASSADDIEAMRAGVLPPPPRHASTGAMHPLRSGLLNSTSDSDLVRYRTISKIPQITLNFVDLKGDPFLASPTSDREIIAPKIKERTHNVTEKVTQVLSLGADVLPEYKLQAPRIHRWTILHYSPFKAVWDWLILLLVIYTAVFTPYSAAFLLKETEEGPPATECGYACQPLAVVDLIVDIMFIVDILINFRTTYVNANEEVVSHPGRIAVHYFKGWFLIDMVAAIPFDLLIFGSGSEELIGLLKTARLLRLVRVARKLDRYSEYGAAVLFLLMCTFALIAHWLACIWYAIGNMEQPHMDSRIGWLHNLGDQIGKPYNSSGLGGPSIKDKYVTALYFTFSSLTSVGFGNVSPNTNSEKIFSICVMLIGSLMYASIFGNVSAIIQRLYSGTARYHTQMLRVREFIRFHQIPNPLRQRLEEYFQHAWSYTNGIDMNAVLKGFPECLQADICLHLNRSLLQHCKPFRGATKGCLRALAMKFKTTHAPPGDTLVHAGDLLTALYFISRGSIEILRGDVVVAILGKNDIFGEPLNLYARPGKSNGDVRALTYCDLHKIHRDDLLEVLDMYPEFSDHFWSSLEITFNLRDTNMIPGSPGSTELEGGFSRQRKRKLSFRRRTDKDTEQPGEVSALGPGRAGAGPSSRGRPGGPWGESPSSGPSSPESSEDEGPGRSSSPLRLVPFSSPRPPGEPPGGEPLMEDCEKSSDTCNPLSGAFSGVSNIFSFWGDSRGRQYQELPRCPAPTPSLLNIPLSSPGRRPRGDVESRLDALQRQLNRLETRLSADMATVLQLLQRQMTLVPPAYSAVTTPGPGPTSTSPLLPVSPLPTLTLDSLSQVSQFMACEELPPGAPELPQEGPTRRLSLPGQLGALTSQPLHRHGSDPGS
Chain of Sodium-dependent serotonin transporter (P31645 whole entry): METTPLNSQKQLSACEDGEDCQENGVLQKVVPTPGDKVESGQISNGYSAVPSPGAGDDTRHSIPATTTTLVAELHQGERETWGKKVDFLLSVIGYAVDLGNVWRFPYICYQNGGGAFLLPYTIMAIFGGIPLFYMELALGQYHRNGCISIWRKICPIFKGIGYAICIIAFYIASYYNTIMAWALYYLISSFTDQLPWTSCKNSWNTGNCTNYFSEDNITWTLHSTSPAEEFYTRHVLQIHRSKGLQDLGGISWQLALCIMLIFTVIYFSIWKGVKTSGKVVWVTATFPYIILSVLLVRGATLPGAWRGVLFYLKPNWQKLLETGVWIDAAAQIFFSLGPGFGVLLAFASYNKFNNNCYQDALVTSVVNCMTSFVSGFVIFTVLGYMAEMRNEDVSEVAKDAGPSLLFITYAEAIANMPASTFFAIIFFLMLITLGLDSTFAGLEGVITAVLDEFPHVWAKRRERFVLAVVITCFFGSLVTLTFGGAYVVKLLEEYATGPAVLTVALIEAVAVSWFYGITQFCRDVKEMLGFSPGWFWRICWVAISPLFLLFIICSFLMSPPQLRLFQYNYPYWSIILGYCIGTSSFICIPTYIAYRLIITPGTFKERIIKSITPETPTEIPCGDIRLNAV
Chain of 5-hydroxytryptamine receptor 2A (P28223 whole entry): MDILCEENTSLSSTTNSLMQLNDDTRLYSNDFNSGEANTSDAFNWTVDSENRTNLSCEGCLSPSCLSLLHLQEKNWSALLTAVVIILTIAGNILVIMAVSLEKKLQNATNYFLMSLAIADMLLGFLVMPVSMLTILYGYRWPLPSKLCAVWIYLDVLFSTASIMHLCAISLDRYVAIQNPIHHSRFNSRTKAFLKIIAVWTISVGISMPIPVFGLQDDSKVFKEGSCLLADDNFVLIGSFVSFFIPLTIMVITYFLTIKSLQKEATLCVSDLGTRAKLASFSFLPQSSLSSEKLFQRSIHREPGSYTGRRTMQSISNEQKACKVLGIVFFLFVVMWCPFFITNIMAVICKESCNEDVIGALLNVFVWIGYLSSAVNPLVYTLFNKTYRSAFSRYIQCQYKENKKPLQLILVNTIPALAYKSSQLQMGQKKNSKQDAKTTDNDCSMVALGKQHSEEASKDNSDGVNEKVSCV

Turning to `Cc1c(C(=O)NCCCN2CCN(c3ccncc3)CC2)cc(-c2ccccc2)n1C`, the IC50 was more than 10000 nM in assay [1], 5260 nM in assay [2] and 4560 nM in assay [3].
Take `Cc1c(C(=O)N(C)CCCN2CCN(c3cccc(Cl)c3Cl)CC2)cc(-c2ccccc2)n1C`: the 50% inhibitory concentration (IC50) in assay [4] turned out to be 500 nM; in assay [2] it was 35 nM.
As to `Cc1c(C(=O)NCCCN2CCN(c3cccc4cccnc34)CC2)cc(-c2ccccc2)n1C`, the IC50 in assay [1] is 22 nM; in assay [2] it was 233 nM; in assay [3] it was 352 nM.
On the same counts, the results for `Cc1c(C(=O)NCCN2CCN(c3cccc(Cl)c3Cl)CC2)cc(C(C)(C)C)n1C` are 45 nM, 109 nM and 50 nM.
Consider `CCCn1c(-c2ccccc2)cc(C(=O)NCCCN2CCN(c3cccc4cccnc34)CC2)c1C`, for which the IC50 in assay [1] amounted to 82 nM; in assay [2], 420 nM; in assay [3], 210 nM.
Consider `Cc1c(Cl)cccc1N1CCN(CCNC(=O)c2cc(C(C)(C)C)n(C)c2C)CC1`, for which, in the assay with Mus musculus, the Activity is 6217 cm. The IC50 was found to be 315 nM in assay [1], 210 nM in assay [2] and 54 nM in assay [3].
As to `Cc1c(C(=O)NCCCN2CCN(c3cccc(Cl)c3Cl)CC2)cc(-c2cccnc2)n1C`, the IC50 in assay [4] stood at 6800 nM; in assay [1], 7 nM; in assay [2] it was 92 nM; in assay [3], 209 nM.
On to `Cc1c(Cl)cccc1N1CCN(CCNC(=O)c2cc(-c3ccccc3)n(C)c2C)CC1`, for which the Activity with Mus musculus worked out at 7100 cm. Moreover, the results for the IC50 in assay [1] and in assay [2] were 64 nM and 233 nM, respectively.
With `CCCn1c(-c2ccccc2)cc(C(=O)NCCCN2CCN(c3cccc(Cl)c3Cl)CC2)c1C`, the 50% inhibitory concentration (IC50) in assay [4] was 540 nM.
In the case of `CCCn1c(-c2ccccc2)cc(C(=O)NCCCN2CCN(c3cccc(OC)c3)CC2)c1C`, the figures for the IC50 in assay [1], in assay [2] and in assay [3] were 322 nM, 452 nM and 153 nM, respectively.
Consider `CCCn1c(-c2ccccc2)cc(C(=O)NCCCN2CCN(c3ccc(Cl)c(Cl)c3)CC2)c1C`, for which the results for the IC50 in assay [1], in assay [2] and in assay [3] were 284 nM, 324 nM and 54 nM, respectively.
With `CCCn1c(-c2ccccc2)cc(C(=O)NCCCN2CCN(c3cccc(C(F)(F)F)c3)CC2)c1C`, the figures for the IC50 in assay [1], in assay [2] and in assay [3] were 381 nM, 619 nM and 410 nM, respectively.
For the molecule `Cc1[nH]c(-c2ccccc2)cc1C(=O)NCCCN1CCN(c2cccc(Cl)c2Cl)CC1`, the IC50 in assay [4] is 100 nM.
For the molecule `CCCn1c(-c2ccccc2)cc(C(=O)N(C)CCCN2CCN(c3cccc(C)c3C)CC2)c1C`, the IC50 in assay [4] worked out at 700 nM; in assay [1] it was 163 nM; in assay [2], 12 nM; in assay [3] it was 17 nM.
`Cc1[nH]c(-c2ccccn2)cc1C(=O)NCCCN1CCN(c2cccc(Cl)c2Cl)CC1`: in assay [2], the half-maximal inhibitory concentration (IC50) worked out at 221 nM.
`CCCn1c(-c2ccccc2)cc(C(=O)N(C)CCCN2CCN(c3cccc(Cl)c3Cl)CC2)c1C`: the IC50 in assay [2] turned out to be 21 nM.
For `CCCn1c(-c2ccccn2)cc(C(=O)NCCCN2CCN(c3cccc(Cl)c3Cl)CC2)c1C`, the IC50 in assay [4] amounted to 1000 nM.
With `CCCn1c(-c2ccccc2)cc(C(=O)NCCCN2CCN(c3cccc(Br)c3)CC2)c1C`, the IC50 worked out at 225 nM in assay [1], 633 nM in assay [2] and 221 nM in assay [3].
As to `Cc1cccc(N2CCN(CCCNC(=O)c3cc(C(C)(C)C)n(C)c3C)CC2)c1C`, the results for the IC50 in assay [1], in assay [2] and in assay [3] were 252 nM, 1140 nM and 386 nM, respectively.
As to `Cc1cccc(N2CCN(CCNC(=O)c3cc(C(C)(C)C)n(C)c3C)CC2)c1C`, the half-inhibitory concentration (IC50) in assay [4] was determined as 11800 nM; in assay [1], 908 nM; in assay [2], 2230 nM; in assay [3] it was 36 nM.
As for `CCCn1c(-c2ccccc2)cc(C(=O)NCCCN2CCN(c3cc(F)ccc3F)CC2)c1C`, the half-inhibitory concentration (IC50) in assay [1] was found to be 854 nM; in assay [2] it was 1010 nM; in assay [3], 135 nM.
With `Cc1ccc2cccc(N3CCN(CCCNC(=O)c4cc(-c5ccccc5)n(C)c4C)CC3)c2n1`, the values for the IC50 in assay [1], in assay [2] and in assay [3] were 300 nM, 653 nM and 832 nM, respectively.
Turning to `Cc1c(C(=O)NCCN2CCN(c3cccc(Cl)c3Cl)CC2)c(C)n(C)c1-c1ccccc1`, the IC50 in assay [1] came to 78 nM; in assay [2], 16 nM; in assay [3], 33 nM.
Take `CCn1c(-c2ccc(Cl)cc2)cc(C(=O)NCCCN2CCN(c3cccc(Cl)c3Cl)CC2)c1C`: the IC50 worked out at 629 nM in assay [1], 22 nM in assay [2] and 153 nM in assay [3].
On the same counts, the results for `Cc1c(C(=O)NCCCN2CCN(c3ccccc3Br)CC2)cc(-c2ccccc2)n1C` are 225 nM, 633 nM and 221 nM.
